The values below come from ChEMBL document CHEMBL1933056, “Cytotoxic potential of novel 6,7-dimethoxyquinazolines” (Eur J Med Chem, 2012).

Structures are written as SMILES. pIC50: −log10 of the molar value. Calls of active or inactive are those of the source. The rule behind the calls is not given here.

Assay [1] concerns HCT-116. The experiment in a line: Cytotoxicity against p53-deficient human HCT116 cells at 10 uM after 72 hrs by MTT assay. The assay is classed as functional. In general terms: Formazan colour is commonly taken as a measure of viable cells.
Assay [2] deals with HEY. The experiment in a line: Cytotoxicity against human HEY cells at 10 uM after 72 hrs by MTT assay. The assay is classed as functional. In a few lines: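 Single-concentration MTT screen, continuous 72 h exposure at 10 µM (diluted from a 10 mM DMSO stock). MTT was added at 0.5 mg/mL final for 4 h at 37 °C, the formazan was dissolved in DMSO and absorbance read at 570 nm. Result given as % cells killed, (1 − A/C) × 100, done in triplicate. HEY cells were grown in RPMI 1640 with 10% FBS and 2 mM glutamine.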

Assay [3] deals with HCT-116. Description: Cytotoxicity against p53-positive human HCT116 cells at 10 uM after 72 hrs by MTT assay. In kind it is functional.
Assay [4] has as its system HCT-116. The experiment in a line: Cytotoxicity against p53-deficient human HCT116 cells after 72 hrs by MTT assay. In kind it is functional, cell-based. To be noted: HCT-116, 72 h. In a few lines:
(§1)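 Cells seeded, allowed to attach, then exposed to the drug continuously for 72 h over multiple doses. MTT was added at 0.5 mg/mL final for 4 h at 37 °C, solubilized in DMSO and read at 570 nm. Inhibition = (1 − A/C) × 100. IC50 was taken from a plot of log concentration versus % inhibition, assays in triplicate, with SD from at least three independent experiments.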

Assay [5] has as its system HCT-116. The experiment in a line: Cytotoxicity against p53-positive human HCT116 cells after 72 hrs by MTT assay. The note with it: HCT-116, 72 h. In kind it is functional, cell-based. In a few lines: as §1
Assay [6] relates to HCT-116. Description: Anticlonogenic activity against p53-positive human HCT116 cells assessed as inhibition of colony formation at 0.1 to 20 uM after 24 hrs by crystal violet staining-based microscopic analysis. The assay is classed as functional, cell-based. Put shortly: (§2)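 Cells plated at 100 cells/well and left to attach overnight. Serial compound dilutions were applied for 24 h, followed by a PBS wash and culture in drug-free medium for 8-10 days until colonies formed. Colonies were fixed in 1% glutaraldehyde for 30 min, stained with 2% crystal violet for 30 min, imaged and counted. Values are the mean of at least three independent experiments.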

The subject of assay [7] is HCT-116. The experiment in a line: Induction of cell cycle arrest in p53-deficient human HCT116 cells assessed as accumulation at G2/M phase at 1 uM after 48 hrs by flow cytometric analysis (reference value: 24.5%). In kind it is functional. In general terms: In flow cytometry, cells or beads pass a laser one at a time.
Assay [8] has as its system HCT-116. Description: Induction of cell cycle arrest in p53-deficient human HCT116 cells assessed as accumulation at S phase at 1 uM after 24 hrs by flow cytometric analysis (reference value: 13.5%). The assay is classed as functional.
Assay [9] relates to HCT-116. The experiment in a line: Growth inhibition of p53-deficient human HCT116 cells at > 5 uM after 24 hrs by crystal violet staining-based microscopic analysis. In kind it is functional, cell-based. Put shortly: as §2
In assay [10] the test system is HCT-116. Description: Induction of cell cycle arrest in p53-deficient human HCT116 cells assessed as accumulation at S phase at 1 uM after 48 hrs by flow cytometric analysis (reference value: 13.5%). In kind it is functional.
Assay [11] concerns HCT-116. Description: Induction of cell cycle arrest in p53-deficient human HCT116 cells assessed as accumulation at G0/G1 phase at 1 uM after 24 hrs by flow cytometric analysis (reference value: 60%). In kind it is functional.
Assay [12] concerns HCT-116. The experiment in a line: Induction of cell cycle arrest in p53-deficient human HCT116 cells assessed as accumulation at G2/M phase at 1 uM after 24 hrs by flow cytometric analysis (reference value: 24.5%). In kind it is functional.
Assay [13] deals with HCT-116. The experiment in a line: Induction of cell cycle arrest in p53-deficient human HCT116 cells assessed as accumulation at G0/G1 phase at 1 uM after 48 hrs by flow cytometric analysis (reference value: 60%). The assay is classed as functional.
The test system of assay [14] is HCT-116. The experiment in a line: Growth inhibition of p53-positive human HCT116 cells at > 5 uM after 24 hrs by crystal violet staining-based microscopic analysis. In kind it is functional, cell-based. In a few lines: as §2
In assay [15] the test system is HCT-116. The experiment in a line: Anticlonogenic activity against p53-deficient human HCT116 cells assessed as inhibition of colony formation at 0.1 to 20 uM after 24 hrs by crystal violet staining-based microscopic analysis. In kind it is functional, cell-based. In a few lines: as §2
The test system of assay [16] is HCT-116. Description: Growth inhibition of p53-deficient human HCT116 cells at > 1 uM after 24 hrs by crystal violet staining-based microscopic analysis. In kind it is functional, cell-based. Put shortly:
as §2

In assay [17] the test system is HCT-116. Description: Growth inhibition of p53-positive human HCT116 cells at > 1 uM after 24 hrs by crystal violet staining-based microscopic analysis. In kind it is functional, cell-based. Put shortly:
as §2

As for `COc1cc2nc(CNc3cccc(NS(C)(=O)=O)c3)[nH]c(=O)c2cc1OC`, the figures for the Activity in [1], in assay [2] and in assay [3] were 31%, 23% and 34%, respectively.
Usually pIC50 stands for the IC50 on a negative log10 scale, so that one unit is a factor of ten. As to `COc1cc2nc(-c3ccccc3Cl)nc(N=[N+]=[N-])c2cc1OC`, the Activity is given as 63% in assay [1], 43% in [2] and 50% in assay [3]. Further, the pIC50 in assay [4] was under 5.00; in assay [5], 5.10.
Take `COc1cc2nc(Nc3ccccc3-c3ccccc3NS(C)(=O)=O)nc(N)c2cc1OC`: the result in [6] and in assay [15] was Active. Moreover, the Activity in assay [7] was 34.5%; in assay [8] it was 14%; in assay [1], 95%; in [2] it was 94%; in assay [10], 9%; in assay [11] it was 61%. Besides, the values for the Activity in [3], in assay [12] and in assay [13] were 95%, 23% and 54.5%, respectively. The “growth inhibition (GI)” value in assay [9] and in [14] was “Active” in each case. For the same compound, the pIC50 in [4] is 5.30; in [5], 5.22.
For the compound `COc1cc2nc(-c3ccccc3Cl)nc(N)c2cc1OC`, the Activity amounted to 4% in assay [2] and 18% in assay [3].
Consider `COc1ccc(-c2nc(N=[N+]=[N-])c3cc(OC)c(OC)cc3n2)cc1`, for which the Activity is 48% in assay [1], 42% in [2] and 58% in assay [3]. In addition, the results for the pIC50 in [4] and in [5] were 5.15 and 5.00, respectively.
As for `CCCCn1c(-c2ccc(-c3nnn[nH]3)cc2)nc2cc(OC)c(OC)cc2c1=O`, the Activity in assay [1] is 8%; in [2], 2%; in [3], 15%.
For `COc1ccc(-c2nc3cc(OC)c(OC)cc3c(=O)[nH]2)cc1` the same measures were 3%, 2% and 10%.
For `COc1cc2nc(-c3ccc(C)cc3)nc(N)c2cc1OC` the same measures were 16%, 2% and 5%.
Taken in the same sequence, the figures for `CCCCn1c(-c2cccc(-c3nnn[nH]3)c2)nc2cc(OC)c(OC)cc2c1=O` were 3%, 4% and 13%.
For the compound `COc1cc2nc(Cc3ccc(Cl)cc3)[nH]c(=O)c2cc1OC`, the Activity came to 57% in [1], 49% in [2] and 63% in [3]. Moreover, the pIC50 in [4] is under 5.00; in [5], 5.05.
Turning to `COc1cc2nc(Cc3cccc4ccccc34)[nH]c(=O)c2cc1OC`, the result in assay [6] and in [15] was Active. For the same compound, the “growth inhibition (GI)” value in [16] and in assay [17] was “Active” throughout. The Activity in assay [1] came to 79%; in [2], 66%; in assay [3] it was 80%. Besides, the values for the pIC50 in assay [4] and in assay [5] were 6.15 and 5.77, respectively.
As for `CCCCn1c(-c2ccc(NS(C)(=O)=O)cc2)nc2cc(OC)c(OC)cc2c1=O`, the Activity in assay [1] is on record as 4%; in [2], 0.5%; in assay [3], 6%.
For `COc1ccc(NCc2nc3cc(OC)c(OC)cc3c(=O)[nH]2)cc1` the same measures were 22%, 19% and 38%.
For `COc1cc2nc(Cc3ccccc3Cl)[nH]c(=O)c2cc1OC`, the Activity in [1] is 50%; in assay [2], 35%; in [3], 59%. In addition, the pIC50 in assay [4] was under 5.00; in assay [5], 5.05.
As to `CCCCn1c(-c2ccc(NC(C)=O)cc2)nc2cc(OC)c(OC)cc2c1=O`, the Activity stood at 17% in assay [1], 6% in assay [2] and 19% in assay [3].
For `COc1cc2nc(CNc3ccc(NS(C)(=O)=O)cc3)[nH]c(=O)c2cc1OC` the same measures were 14%, 9% and 28%.
For `COc1cc2nc(Nc3ccc([N+](=O)[O-])cc3)nc(N)c2cc1OC` the same measures were 22%, 4% and 42%.
Taken in the same sequence, the figures for `COc1cc2nc(-c3cccc(NC(C)=O)c3)[nH]c(=O)c2cc1OC` were 22%, 12% and 16%.
For `COc1cccc(-c2nc(N=[N+]=[N-])c3cc(OC)c(OC)cc3n2)c1`, the figures for the Activity in assay [1], in assay [2] and in assay [3] were 24%, 13% and 25%, respectively.
For `CCCCn1c(-c2cccc(NS(C)(=O)=O)c2)nc2cc(OC)c(OC)cc2c1=O` the same measures were 27%, 9% and 26%.
Taken in the same sequence, the figures for `COc1cc2nc(-c3cccc(Cl)c3)nc(N)c2cc1OC` were 2%, 3% and 19%.
With `COc1cc2nc(-c3cccc(Cl)c3)nc(N=[N+]=[N-])c2cc1OC`, the Activity in assay [1] is listed as 45%; in assay [2] it was 35%; in assay [3], 56%. For the same compound, the pIC50 in assay [4] and in assay [5] was 5.00 throughout.
Regarding `COc1cccc(-c2nc(N)c3cc(OC)c(OC)cc3n2)c1`, the Activity in assay [1] turned out to be 20%; in assay [2], 7%; in assay [3], 19%.
For `COc1cc2nc(-c3cccc(C)c3)nc(N)c2cc1OC` the same measures were 27%, 6% and 20%.
Taken in the same sequence, the figures for `COc1ccc(-c2nc(N)c3cc(OC)c(OC)cc3n2)cc1` were 42%, 17% and 21%.
Turning to `COc1cc2nc(-c3ccc(C)cc3)nc(N=[N+]=[N-])c2cc1OC`, the values for the Activity in [1], in assay [2] and in assay [3] were 66%, 29% and 47%, respectively. Also, the pIC50 in assay [4] is 5.05; in assay [5], 5.10.
Consider `COc1cc2nc(-c3cccc(C)c3)nc(N=[N+]=[N-])c2cc1OC`, for which the Activity in assay [1] was determined as 71%; in [2], 42%; in assay [3] it was 55%. Besides, the pIC50 in [4] was under 5.00; in assay [5] it was 5.05.
With `COc1cc2nc(-c3cccc(Cl)c3)[nH]c(=O)c2cc1OC`, the Activity in [1] worked out at 37%; in [2] it was 42%; in assay [3], 35%.
For `COc1cc2nc(CNc3ccc(C(=O)O)cc3)[nH]c(=O)c2cc1OC` the same measures were 8%, 0.5% and 30%.
